Test results reported in the EternaBench riboswitch data.

Columns and labels:
[1] = system: MS2 coat protein; assay: apparent Kd, MS2 coat protein; higher = weaker binding; RNA-MaP array; tryptophan 2.4 mM where present
Method in brief: (§1)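 In 100 mM Tris-HCl pH 7.5, 80 mM KCl, 4 mM MgCl2, BSA, DTT, yeast tRNA and Tween-20, SNAP-549-labelled MS2 coat protein was titrated from 0.7 or 1.5 nM, doubling to 3 µM, over designs transcribed by stalled E. coli RNA polymerase on Illumina sequencing-chip clusters. This was done first without ligand, then with ligand held constant. After green signal was normalised to red-channel RNA signal and control-cluster median Fmax, the apparent Kd was taken as the median of filtered per-cluster binding-curve fits.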

[2] = system: MS2 coat protein; assay: apparent Kd, MS2 coat protein; higher = weaker binding; RNA-MaP array; theophylline 2 mM where present
Method in brief: as §1

[3] = designed as: OFF switch for tryptophan, no ligand
[4] = ligand present: tryptophan, designed as: OFF switch for tryptophan
[5] = designed as: ON switch for tryptophan, no ligand
[6] = ligand present: tryptophan, designed as: ON switch for tryptophan
[7] = designed as: ON switch for theophylline, no ligand
[8] = ligand present: theophylline, designed as: ON switch for theophylline
[9] = designed as: OFF switch for theophylline, no ligand
[10] = ligand present: theophylline, designed as: OFF switch for theophylline

AAUGUAUGGCACAUGAGGAUCACCCAUGUGCGAGGACCGGUACGGCCGCCACUCGGUCCUGGGAUCUUAUUACUAUACAUUAAUG
apparent Kd [1, 3]: 11.6 nM
apparent Kd [1, 4]: 24 nM

ACACAAUACAUGAGGAUCACCCAUGUAAAACGAGGACCGGUACGGCCGCCACUCGAAUACUGUAAUCCUCGGAAUAUUAAGUGAA
apparent Kd [1, 3]: 41 nM
apparent Kd [1, 4]: 35.3 nM

UAACAUGAGGAUCACCCAUGUUUGAAGAAACGAGGACCGGUACGGCCGCCACUCGACGAGUGGAUGAAUAGUGGGCUUGUGUGCU
apparent Kd [1, 5]: 13.7 nM
apparent Kd [1, 6]: 15 nM

UAACAUGAGGAUCACCCAUGUAAACUAAGUCGAGGACCGGUACGGCCGCCACUCGAAAUUGAAGAAUUGGCGGAAAAUGUAUGUU
apparent Kd [1, 3]: 13.9 nM
apparent Kd [1, 4]: 18.9 nM

AUGCAGAACACGGCCGCCACUCAUUGUAGACAUGAGGAUCACCCAUGUAAUAGGGAUAUUUUAUUGAGGACCGGGUGUAAUGCAA
apparent Kd [1, 5]: 51.1 nM
apparent Kd [1, 6]: 28.9 nM

UUUGGCGGCGAUCUGGGUUUACCAGAUCGGCGAGGACCGGUACGGCCGCCACUCGUGUUUCUUUGACAUGAGGAUCACCCAUGUA
apparent Kd [1, 5]: 62.5 nM
apparent Kd [1, 6]: 39.1 nM

UAAUCCGGUCCUCGAUAACAUGGGUGAAUACGAGGACCGGUACGGCCGCCACUCGAUAACAUGAGGAUCACCCAUGUAAUAAUAA
apparent Kd [1, 3]: 85.7 nM
apparent Kd [1, 4]: 84.1 nM

AGCAACAAGUCGGCCGCCACUCUUUUUACAUGAGGAUCACCCAUGUUUAUAUCAUGGUCUUAAUAGAGGACCGGGACAGUUGCAU
apparent Kd [1, 3]: 37.2 nM
apparent Kd [1, 4]: 54.6 nM

CGCCACUCGAGUGAUCCUCACGAGUGGCUACGAGGACCGGUACGGCCGCCACUCGAAUUAACAUGAGGAUCACCCAUGUACUCCA
apparent Kd [1, 5]: 93.6 nM
apparent Kd [1, 6]: 19.1 nM

GCAUCCUAGUCGGCCGCCACUGCAAUUGUAGUACUGCUACAUGAACAUGAGGAUCACCCAUGUAGCAGGACCGGGACUAGGAUGC
apparent Kd [1, 5]: 55 nM
apparent Kd [1, 6]: 16.1 nM

UGUCAGCGAAAGUUGACAUGUCUUACCGGUCGAGGACCGGUACGGCCGCCACUCGAUCUCUCGCACAUGAGGAUCACCCAUGUUG
apparent Kd [1, 5]: 21.4 nM
apparent Kd [1, 6]: 15.1 nM

UUACCGUAAGGUAUACCGGUCCACAAUAAUCGAGGACCGGUACGGCCGCCACUCGAUGUGUGAUCACAUGAGGAUCACCCAUGUA
apparent Kd [1, 5]: 265 nM
apparent Kd [1, 6]: 379 nM

AAUUCCGGGUCGGCCGCCACUGAUAUGGCGAGUCCUCGAACUUACAUGAGGAUCACCCAUGUAAACAGGACCGGGACCGCAUGGG
apparent Kd [1, 3]: 18.5 nM
apparent Kd [1, 4]: 49.1 nM

UAUACAUGGUAUAAAUAUAUAUAUAAGAAACGAGGACCGGUACGGCCGCCACUCGUGCCGGAAACAUGAGGAUCACCCAUGUAUU
apparent Kd [1, 3]: 37.6 nM
apparent Kd [1, 4]: 22.8 nM

AUCGUACCUGAUGAUACCAGCAUGUGAUCAUAACAUGAGGAUCACCCAUGUAAUCAGUGAUGCCCUUGGCAGCAUGAUCGGUACA
apparent Kd [2, 7]: 57.3 nM
apparent Kd [2, 8]: 26.3 nM

AUAACAUGAGGAUCACCCAUGUAGAGUGAUACCAGACUACGUAAUGUCCCUUGGCAGCACAAGUAAAGUUACGAAUAUUGAUAGA
apparent Kd [2, 7]: 192 nM
apparent Kd [2, 8]: 51.5 nM

GGUCUCUGGAGCGAUACCAGCUUGAGUGUACUGGCCAGGUACAUGAGGAUCACCCAUGUAAGCCCUUGGCAGCGCUGCAGAGACC
apparent Kd [2, 9]: 10.1 nM
apparent Kd [2, 10]: 29.1 nM

AUACCGAGUGAGUCGUGUUUCUUUUCAGAUACCAGACUUUUCGUUGUCCCUUGGCAGCUGUUUUACAUGAGGAUCACCCAUGUUG
apparent Kd [2, 9]: 18.2 nM
apparent Kd [2, 10]: 25.5 nM

AUCUUGUACCGUAAUACUUUACGUUGGGAUACCAGCAUGGACCCAUGCCCUUGGCAGCUUUACAUGAGGAUCACCCAUGUUGUAG
apparent Kd [2, 7]: 36.6 nM
apparent Kd [2, 8]: 32.5 nM

AUUAAUAGUUGUGAUACCAGACGAACAUGAGGAUCACCCAUGUAACUUUUAGGUGUUGUAGUCCCUUGGCAGCACUAUGUAGUUA
apparent Kd [2, 7]: 40 nM
apparent Kd [2, 8]: 33.7 nM

AAUGGCGUUGGUGAGGCGGUUAAUGGCGAUACCAGCGUGGAAACACGCCCUUGGCAGCGCCAAAACAUGAGGAUCACCCAUGUUA
apparent Kd [2, 9]: 14.7 nM
apparent Kd [2, 10]: 139 nM

AAAAUAAAUAAAACGCGUAACAUGAAGGAUACCAGCCAGAAAACUGGCCCUUGGCAGCCUCUACAUGAGGAUCACCCAUGUCGCG
apparent Kd [2, 7]: 331 nM
apparent Kd [2, 8]: 29.6 nM

AGCAUGUUAUCAGAUACCAGACAUCUUUUUUUACGUAUUACAUGAGGAUCACCCAUGUUGGUCCCUUGGCAGCUGAAAUAUUUCA
apparent Kd [2, 7]: 203 nM
apparent Kd [2, 8]: 31.9 nM

UGUAUGUGAUCUGAUACCAGUCCAACUGGUAAAACAUGAGGAUCACCCAUGUAAAAUUGGGACCCUUGGCAGCAGAUCGCAUACU
apparent Kd [2, 7]: 534 nM
apparent Kd [2, 8]: 28.4 nM

UCGUGUAUAUCGGAUACCAGUGAGAACGAUACAUGAGGAUCACCCAUGUGAGUUGAUGUACACCCUUGGCAGCUGUAUAUAUCUA
apparent Kd [2, 7]: 25 nM
apparent Kd [2, 8]: 16.3 nM

CUCGGGUUAUCAGAUACCAGACUAAAAUUUACAUGAGGAUCACCCAUGUAAUGGGUGAUAGUCCCUUGGCAGCUGUUAUGUUUAA
apparent Kd [2, 9]: 62.3 nM
apparent Kd [2, 10]: 119 nM

GGCACUCUGUAAGAUACCAGACGUCGGUGCUUACAUGAGGAUCACCCAUGUUGCUUUUUAGUCCCUUGGCAGCUUCGGAUAACCA
apparent Kd [2, 7]: 121 nM
apparent Kd [2, 8]: 147 nM

ACAUGAGGAUCACCCAUGUCACGGCACGAUACCAGCUGAUCCGGUGGCCCUUGGCAGCGUGACGUUUGGUCCCGCGGAUCACACG
apparent Kd [2, 7]: 75.4 nM
apparent Kd [2, 8]: 38.6 nM

UUAUUUAUAAAUGAUACCAGCCGAUUGGCCGCAAAUCCUAACAUGAGGAUCACCCAUGUCGGCCCUUGGCAGCAUUUAUGGGUUU
apparent Kd [2, 9]: 76.7 nM
apparent Kd [2, 10]: 722 nM

GUCAGUUCUCAUGAUACCAGACCUGCCUCGGACAUGAGGAUCACCCAUGUACCCAAGCGAGUCCCUUGGCAGCAUGUGGCUUAAA
apparent Kd [2, 7]: 19.2 nM
apparent Kd [2, 8]: 10.8 nM

AUCGCACCUGGUGAUACCAGCGUUUGCUCGCGACAUGAGGAUCACCCAUGUGGCCAGUGAUGCCCUUGGCAGCAUGGGCGGUGCA
apparent Kd [2, 7]: 282 nM
apparent Kd [2, 8]: 90.2 nM

AAACGUUGCUGCGAUACCAGACAUGAGGAUCACCCAUGUACCAAGGUACGAAAAUAACAUGUCCCUUGGCAGCGCAGCAACGAAA
apparent Kd [2, 9]: 13.2 nM
apparent Kd [2, 10]: 336 nM

ACAUGAGGAUCACCCAUGUGCCGUCUUGAUACCAGACCCGAAGUAGUCCCUUGGCAGCAACUACGUGACGGUCGCCCAUGUGUAG
apparent Kd [2, 9]: 14.2 nM
apparent Kd [2, 10]: 24 nM

UAAAACAUGAGGAUCACCCAUGUAAUUGAUACCAGAGUGAUGAUCCUCCCUUGGCAGCAAAACGCUGAUUGGAAACAAUCAGCGA
apparent Kd [2, 7]: 113 nM
apparent Kd [2, 8]: 251 nM

UGAUCCUACAGAGAUACCAGUGCCACUGAGUGACCAGACACAUGAGGAUCACCCAUGUAACACCCUUGGCAGCUCAACUAAAGGG
apparent Kd [2, 7]: 22.2 nM
apparent Kd [2, 8]: 80.3 nM

GAACAUGAGGAUCACCCAUGUUAAACAGAUACCAGUGAUAUAAUACACCCUUGGCAGCUGAAGCUGAAUAAUAAUUCCCUCAAGC
apparent Kd [2, 7]: 12 nM
apparent Kd [2, 8]: 14.3 nM

GCACUACAUGAGGAUCACCCAUGUGCAGAUACCAGAGGUGUAUGCCUCCCUUGGCAGCUGCGUCGCUCUGGAAACUUAUUGGUUU
apparent Kd [2, 7]: 18.4 nM
apparent Kd [2, 8]: 22.7 nM

GGGCCCGUAAGCAGGCCCACAGCGGGUGAUACCAGCAAUAAAACUUGCCCUUGGCAGCACACAGCUACAUGAGGAUCACCCAUGU
apparent Kd [2, 7]: 36.5 nM
apparent Kd [2, 8]: 63.5 nM

GAUGAACUAUUCGAUACCAGACUACAUGAGGAUCACCCAUGUGUGUCAAUUUCUCAGUCAGUCCCUUGGCAGCGAAUAGUUUAUC
apparent Kd [2, 9]: 38.2 nM
apparent Kd [2, 10]: 54.3 nM

GCACGACAUGAGGAUCACCCAUGUGCAGAUACCAGUAAUGUAUGUUACCCUUGGCAGCUGAGUAGGUCUGGAGGGCUAUAGGUAA
apparent Kd [2, 7]: 13.3 nM
apparent Kd [2, 8]: 17.1 nM
